# Arrestin-AP2 inh: human beta-arrestin and AP2 interaction inhibition; FITC-arrestin peptide / GST-AP2 beads, flow cytometry; AP2 beta2 appendage carries R879A mutation; inhibition, % at 10 µM; 340,000 compounds, 0.31% hits;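 active = inhibition above a set limit, near 3 SD of compounds lacking own fluorescence, cut at about 54% in these data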;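 note: plate controls were DMSO wells for no effect and 5 µM unlabelled arrestin peptide for full effect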
#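 System: GST-AP2 R879A glutathione beads. Medium: PBS with 0.05% Tween 20 and 0.1% BSA. Also added: FITC-arrestin peptide, 50 nM. Incubation: 12 min plus 1 h, RT. Measured by: high-throughput flow cytometry of beads, ex 488, em 535 nm. Evaluation: percent drop in bead-associated FITC signal.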
# PfHsp90 set2: growth inhibition of yeast expressing Plasmodium Hsp90 | S. cerevisiae expressing PfHsp90, BacTiter-Glo ATP, 48 h; yeast lacking PDR1 and PDR3 efflux regulators | inhibition, % at 9.4 µM | 310,000 compounds, 0.32% hits;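 active = every replicate shows inhibition above about 80%, whatever the replicate mean, limit read from the data; inconclusive = mean inhibition reaches the set limit but some replicate falls short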;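 note: 0% = DMSO neutral controls and 100% = 20 µM radicicol positive controls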
# N-glyco inh: blocks N-linked glycosylation in D54 reporter cells; D54 ERlucT glycosylation luciferase reporter, 24 h; percent of 100 nM tunicamycin response; reporter increase, % at 12.5 µM; 360,000 compounds, 0.23% hits; AID 588692;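 active = mean luciferase reporter signal, scaled so untreated is 0 and the glycosylation-blocking control 100, at or above a set limit in every replicate; inconclusive = mean reaches the limit but not every replicate does; inactive = mean below the limit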;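 note: luciferase carries N-glycosylation sites so blocking glycosylation raises the light; 0% = median of neutral control wells and 100% = median of 100 nM tunicamycin wells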
# PAX8 reporter: lowers PAX8-driven luciferase in RMG-I cells; RMG-I TPO-luciferase reporter, SteadyGlo, 24 h; inhibition, % at 12.6 µM; 360,000 compounds, 1.2% hits;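 active = mean replicate inhibition at least 60% with every replicate also reaching 60%; inconclusive = only one of the two criteria is met; inactive = mean below 60% and not all replicates reaching 60%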;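 note: luciferase light reporting Pax8 driven TPO promoter activity; plate controls were median of neutral control wells for no effect and mitoxantrone controls for full effect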
# Rtt109 HAT inh: blocks Candida albicans Rtt109/Vps75 acetyltransferase activity. inhibition, % at 34.9 µM. Q5AAJ8. 330,000 compounds, 0.16% hits. purified Rtt109/Vps75, ThioGlo CoA-SH fluorescence, 4 h;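 active = inhibition of at least 50% in every replicate; inconclusive = best replicate reaches 50% inhibition but some replicates fall short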
# Target sequence (Q5AAJ8 whole entry, looked up): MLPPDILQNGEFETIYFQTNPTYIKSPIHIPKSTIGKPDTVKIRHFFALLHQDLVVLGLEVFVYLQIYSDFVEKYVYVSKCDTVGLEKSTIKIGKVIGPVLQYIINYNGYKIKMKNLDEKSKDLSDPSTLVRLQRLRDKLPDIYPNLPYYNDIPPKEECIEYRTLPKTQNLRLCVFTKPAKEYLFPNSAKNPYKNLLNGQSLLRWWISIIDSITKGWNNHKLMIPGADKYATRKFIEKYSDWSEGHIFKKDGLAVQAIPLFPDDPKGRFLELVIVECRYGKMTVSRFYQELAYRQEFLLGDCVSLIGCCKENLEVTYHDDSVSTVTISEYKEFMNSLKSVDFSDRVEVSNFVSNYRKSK
# Env fusion inh: inhibitors of HIV Env-mediated cell fusion; inhibition, % at 12.3 µM; HeLa-JRFL Env/CEM21 cell fusion, luciferase; 360,000 compounds, 1.1% hits;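 active = mean replicate inhibition score of at least 50 and every replicate individually at or above 50; inconclusive = only one of the two criteria met; inactive = mean below 50 and not all replicates reaching 50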;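 note: 0% = plate neutral controls and 100% = maraviroc near 300 nM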
# * = called active by the depositor; ? = inconclusive; nt = not tested or not shown; + = active, no number; [ ] = remark or other dose. In the library only some 2.3% were active in any assay of this set; here they are far more common.
SMILES,Arrestin-AP2 inh,PfHsp90 set2,N-glyco inh,PAX8 reporter,Rtt109 HAT inh,Env fusion inh
CN(C)Cc1c(O)ccc2c1O/C(=C\C=C\c1ccccc1)C2=O,21.1,25.8,24.6,77.0*,-10.5,-47.3
COc1ccccc1/C=C1\SC(=S)N(CCC(=O)Nc2cccc(O)c2)C1=O,7.4,-2.9,-0.6,15.6,-2.5,69.7*
Cc1ccnc(NC(=O)CCNC(=O)c2ccc(Br)cc2)c1,nt,nt,4.2,-57.8,nt,56.7*
COc1ccccc1-c1cnc2c(c1)C(=O)N([C@H](C)CO)C[C@H](C)[C@H](CN(C)C(=O)c1ccncc1)O2,nt,nt,nt,nt,nt,9.0[16.7 µM]
CO[C@H]1CN(C)C(=O)c2ccc(NC(=O)C3CCOCC3)cc2OC[C@@H](C)N(Cc2cccnc2)C[C@H]1C,nt,nt,nt,3.0,nt,nt
C[C@H]1CN([C@@H](C)CO)C(=O)Cc2cc(NC(=O)CCCCCC(=O)Nc3ccccc3N)ccc2O[C@@H]1CN(C)S(=O)(=O)c1ccc(Cl)cc1,nt,nt,nt,-18.5,nt,-9.6[16.7 µM]
COc1ccc(S(=O)(=O)Nc2ccc3c(c2)CC(=O)N([C@@H](C)CO)C[C@@H](C)[C@H](CN(C)Cc2ccc(-c4ccccc4)cc2)O3)cc1,nt,nt,nt,95.2*,nt,45.0[16.7 µM]
COc1cccc(C(=O)Nc2cc(NC(=O)c3ccco3)ccc2OC)c1,-2.7,11.6,-3.0,2.0,0.4,-29.2
N#Cc1cccc(-c2ccc3c(c2)[C@@H]2[C@@H](CCN2C(=O)C2CCCCC2)[C@@H](CO)N3)c1,nt,nt,nt,75.1*,nt,nt
COc1ccc(NC(=O)c2ccco2)cc1NC(=O)c1cccc(OC(C)C)c1,15.9,nt,-0.7,3.9,7.7,112.8*
COc1ccc(C2C(C#N)=C(N)Oc3c2ccc2cccnc32)cc1OC (centres undefined),-0.2,21.7,4.6,85.8*,-6.5,-462.9
COc1ccc(S(=O)(=O)N(C)C[C@@H]2Oc3ccc(NS(=O)(=O)c4ccc(F)cc4)cc3C(=O)N([C@@H](C)CO)C[C@@H]2C)cc1,nt,nt,nt,-16.1,nt,-14.1[16.7 µM]
CCCCN(C(=O)c1cc(S(=O)(=O)N2CCOCC2)ccc1Cl)c1c(N)n(CC(C)C)c(=O)[nH]c1=O,9.2,3.9,2.3,3.4,-4.7,59.0*
CCC(C)Nc1ccc(NC(C)CC)cc1 (centres undefined),24.6,+,-15.5,nt,6.1,nt
CC(=O)O[C@@H]1[C@H]2[C@@H](C[C@@H](C)[C@@H]3C=CC(=O)[C@@]13C)OC(=O)[C@@H]2C,-0.8,19.1,1.6,-14.2,5.7,-12.6
COc1ccc(CNC(=O)C2CCN(S(=O)(=O)N3CCCCC3)CC2)cc1,-5.7,15.0,0.1,0.7,-3.7,-0.9
COc1cc2c(cc1OC)C(c1ccccc1)N(C(=O)c1ccccc1F)CC2 (centres undefined),-4.4,18.1,36.5*,-1.5,0.9,6.4
C[C@@H]1CN([C@@H](C)CO)C(=O)Cc2cc(NS(=O)(=O)c3cccs3)ccc2O[C@H]1CN(C)Cc1ccc(Cl)c(Cl)c1,nt,nt,nt,nt,nt,61.4*[16.7 µM]
Cc1cc([N+](=O)[O-])nn1CCCC(=O)Nc1sc2c(c1C(N)=O)CCC(C)C2 (centres undefined),3.2,38.0,1.7,97.5*,5.7,nt
O=C(Nc1ccn(Cc2c(F)c(F)cc(F)c2F)n1)c1ccc(COc2ccccc2Cl)cc1,12.6,7.2,-9.9,nt,5.1,nt
C[C@@H](NC(=O)C[C@H]1C[C@@H]2c3cc(NS(C)(=O)=O)ccc3O[C@@H]2[C@H](CO)O1)c1ccccc1,nt,nt,nt,-11.6,nt,-14.6[16.7 µM]
COc1ccccc1OCc1cc(C(=O)N2CCN(C)C(c3ccccc3)C2)no1 (centres undefined),15.0,106.9*,-3.1,nt,-0.5,nt
CCC1=[N+](C)CCn2c(C)ccc21,83.2*,-21.5,3.3,nt,-3.9,nt
Cn1c(/C=C/c2ccc(Br)cc2)c([N+](=O)[O-])c(=O)n(C)c1=O,39.6,-48.3,-2.9,62.7*,0.5,-24.0
Cc1noc(C)c1NC(=O)Nc1cccc2c1O[C@@H](CN(C)C(=O)Nc1ccc3c(c1)OCO3)[C@H](C)CN([C@H](C)CO)C2=O,nt,nt,nt,5.5,nt,11.7[16.7 µM]
SMILES,Arrestin-AP2 inh,PfHsp90 set2,N-glyco inh,PAX8 reporter,Rtt109 HAT inh,Env fusion inh
C#CCN(CC=C(C)C)[C@H](CO)c1ccccc1,nt,nt,nt,-6.0,nt,-16.2[16.7 µM]
Cc1ccc(C(=O)N/C(=C/c2ccco2)C(=O)NCCc2c[nH]c3ccccc23)cc1,2.7,17.1,44.8*,11.6,15.7,9.3
CNC[C@H]1Oc2ncc(-c3cccc(F)c3)cc2C(=O)N([C@@H](C)CO)C[C@H]1C,nt,nt,nt,nt,nt,3.8[16.7 µM]
O=C1C2C(c3cccc(/C=C/c4ccccc4)c3)CC=CC2C(c2ccc(C(F)(F)F)cc2)N1Cc1ccccc1 (centres undefined),-6.0,-8.0,-3.3,-22.0,1.9,28.0
COCCC1CCCCN1C(=O)c1cccc(OC2CCN(S(C)(=O)=O)CC2)c1 (centres undefined),-1.4,-15.2,0.3,-3.7,21.2,nt
O=C(NC1CCCCC1)C(c1ccc(Cl)cc1)N(C(=O)c1cnccn1)c1ccc2c(c1)OCO2 (centres undefined),1.5,-4.3,3.1,nt,-13.8,83.2*
COc1ccc(NC(=O)Nc2ccc3c(c2)C(=O)N([C@@H](C)CO)C[C@H](C)[C@H](CN(C)C(=O)c2ccccc2)OCCCC[C@H](C)O3)cc1,nt,nt,nt,10.2,nt,56.4*[16.7 µM]
COc1ccccc1N=c1scc(-c2ccc3c(c2)NC(=O)CO3)n1CC1CCCO1 (centres undefined),12.8,-24.1,-4.9,nt,14.5,nt
CN1CCN(C(=O)C[C@H]2C[C@@H]3c4cc(NS(C)(=O)=O)ccc4O[C@@H]3[C@H](CO)O2)CC1,nt,nt,nt,-11.7,nt,64.2*[16.7 µM]
Cc1cc(C(=O)CN2C(=O)NC(C)(c3ccccc3)C2=O)c(C)n1CC1CCCO1 (centres undefined),4.6,-19.8,1.6,nt,0.8,nt
O=[N+]([O-])c1cnc(Sc2ccncn2)s1,28.4,103.0*,14.0,120.0*,1.9,-267.1
COC(=O)[C@@]1(C)[C@H]2C(=O)N(Cc3ccccc3)C(=O)[C@H]2[C@H]2CN=C(SCc3ccc(Cl)cc3)N21,9.1,6.0,-1.4,9.0,0.0,78.5*
COC(=O)C(NC(=O)c1ccccc1C)(Nc1ncc(S(=O)(=O)c2ccc([N+](=O)[O-])cc2)s1)C(F)(F)F (centres undefined),-0.5,nt,0.1,nt,6.0,?
C[C@@H]1CN([C@H](C)CO)C(=O)c2cc(NC(=O)CCCCCC(=O)Nc3ccccc3N)ccc2O[C@@H]1CN(C)Cc1ccc(Oc2ccccc2)cc1,nt,nt,nt,70.8*,nt,nt
CC(C)C[C@@H](CN(C)N=O)N(C[C@H](Cc1ccccc1)N(CCc1ccccc1)N=O)N=O,2.2,12.2,-8.7,24.6,-2.5,93.7*
COc1ccc(CN(C)C[C@@H]2Oc3ccc(NC(=O)NC4CCCCC4)cc3CC(=O)N([C@H](C)CO)C[C@H]2C)cc1,nt,nt,nt,12.1,nt,-6.5[16.7 µM]
COc1cc(C)cc(C(=O)C=Cc2ccccc2)c1O,8.5,nt,31.3*,-2.6,5.1,-123.4
O=C(C[C@@H]1CC[C@@H](NC(=O)c2cccnc2)[C@H](CO)O1)NCc1ccncn1,nt,nt,nt,-2.7,nt,-0.1[16.7 µM]
COCCCNC(=O)c1sc2ncnc(N3CCc4ccccc4C3)c2c1C,7.0,-16.3,9.4,nt,9.9,78.4*
C[C@@H]1CN([C@@H](C)CO)S(=O)(=O)c2ccc(-c3cccnc3)cc2O[C@H]1CN(C)C,nt,nt,nt,nt,nt,7.7[16.7 µM]

# Screening data: PubChem, several laboratories
